In the library only some 2.9% were active in any assay of this set; here they are far more common.
PolyA inhibitor: yeast polyadenylation inhibition; S. cerevisiae SKY197-pL101 polyadenylation reporter, beta-gal luminescence; efflux-impaired pdr1/pdr3 knockout yeast; score 100 = 6 SD above DMSO; activity score, % at 12 µM; hit rate 0.02% among 300,000; AID 1875;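 active means lowest replicate activity score at least 50, where 100 means six control SD above control mean; inconclusive means lowest score under 50 but half or more replicates reach 50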;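 further: yeast exposed to compound for 9 h at 30 °C; higher score means more reporter readthrough which indicates perturbed polyadenylation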
NLRP3 yeast inh: NALP3 inhibition in yeast; inhibition, % at 10 µM; Yeast reconstituted NLRP3/ASC/caspase-1, beta-gal luminescence, 24 h; hit rate 0.39% among 330,000; AID 2825;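 active means inhibition of 50% or more; inactive means inhibition below 50%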;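 further: plate controls were induced DMSO wells for no effect and uninduced yeast grown without galactose for full effect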
VIM-2 inhibitor: inhibitors of Pseudomonas aeruginosa VIM-2 metallo-beta-lactamase; purified VIM-2, nitrocefin hydrolysis, epi-absorbance fluorescence; inhibition, % at 5.6 µM; hit rate 0.89% among 290,000; AID 1527;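 active means inhibition above the mean of all tested compounds plus 3 SD, cutoff set per screening run, cut at about 7.5% in these data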;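 further: red hydrolysis product quenches plate fluorescence so inhibitors raise well fluorescence; 0% = enzyme with DMSO and 100% = DMSO without enzyme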
NALP1 yeast inh: inhibitors of NALP1 inflammasome in yeast. S. cerevisiae NALP1/ASC/caspase-1 growth, X-gal OD620, 72 h. AID 2071. hit rate 0.61% among 280,000. inhibition, % at 10 µM; in the data active means inhibition mostly above about 24%, no sharp cut-off; inactive means mostly below about 32%
SUMO Mot1 rescue: SUMOylation pathway inhibition by Mot1-301 growth rescue; S. cerevisiae Mot1-301 growth rescue, ATP luminescence, 38.5C; percent above DMSO median, 100 means doubled; hit rate 1% among 320,000; growth rescue, % at 18.8 µM;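 active means every valid replicate shows activation above 250% relative to neutral control wells; inactive means the rest, any valid replicate at or below 250%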;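 further: OY570 slx delta 5 strain wells were the positive control but not used for scaling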
IMP-1 inh-1: inhibitors of Pseudomonas aeruginosa IMP-1 metallo-beta-lactamase. purified IMP-1, nitrocefin hydrolysis, epi-absorbance fluorescence. inhibition, % at 5.6 µM. hit rate 0.45% among 290,000. AID 1556;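 active means inhibition above the mean plus 3 SD of all compounds in the same screening run, cut at about 4.5% in these data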;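 further: 0% = IMP-1 with DMSO and 100% = DMSO wells lacking enzyme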
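System: Purified recombinant IMP-1 metallo-beta-lactamase enzyme | Measured by: Fluorescence quenching readout, ex 480/em 530 nm | Replication: Singlicate | Incubation: 15 min preincubation plus 25 min reaction at 25 °C | Evaluation: Percent inhibition from optical density relative to buffer-blank wells | Benchmarks: DMSO with and without IMP-1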
IMP-1 inh-2: selectivity counter-screen for VIM-2 inhibitors: IMP-1 metallo-beta-lactamase inhibitors | shares compounds with VIM-2 inhibitor | purified IMP-1, nitrocefin hydrolysis, epi-absorbance fluorescence | inhibition, % at 5.6 µM | 1,300 tested, under 10 active; call rule not given here;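 further: 0% = enzyme with vehicle and 100% = vehicle without enzyme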
VIM-2 FRET ctr: inhibits VIM-2 in FRET assay to exclude epi-absorbance artifacts | inhibition, % at 5.6 µM | shares compounds with VIM-2 inhibitor | purified VIM-2, CCF2 FRET substrate hydrolysis | hit rate 23% among 1,300;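 active means inhibition above the mean of all tested compounds plus 3 SD, cut at about 19% in these data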;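 further: 0% = VIM-2 plus DMSO and 100% = no enzyme wells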
TEM-1 inh: selectivity counter-screen for VIM-2 inhibitors: E. coli TEM-1 inhibitors; inhibition, % at 5.6 µM; hit rate 3% among 1,300; AID 1866; Purified TEM-1, nitrocefin hydrolysis, epi-absorbance fluorescence; shares compounds with VIM-2 inhibitor;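 active means inhibition above that campaign's mean inhibition plus 3 SD, cut at about 0.46% in these data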;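 further: 0% = TEM-1 with DMSO and 100% = TEM-1 with 100 µM potassium clavulanate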
Target sequence (P62593 whole entry, looked up): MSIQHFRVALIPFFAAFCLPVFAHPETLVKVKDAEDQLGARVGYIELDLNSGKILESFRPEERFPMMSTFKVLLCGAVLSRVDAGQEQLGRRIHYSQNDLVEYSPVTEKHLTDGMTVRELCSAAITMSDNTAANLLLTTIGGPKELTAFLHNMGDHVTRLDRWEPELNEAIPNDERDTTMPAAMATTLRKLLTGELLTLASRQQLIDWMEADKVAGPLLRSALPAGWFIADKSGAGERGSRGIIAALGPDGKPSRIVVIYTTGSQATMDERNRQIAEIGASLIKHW
VIM-2 confirm 2: confirmation of P. aeruginosa VIM-2 metallo-beta-lactamase inhibitors; shares compounds with VIM-2 inhibitor; purified VIM-2, nitrocefin hydrolysis, epi-absorbance; inhibition, % at 5.6 µM; hit rate 96% among 1,300; AID 2187;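 active means inhibition of the VIM-2 beta-lactamase enzyme above about 11% from the earlier first-round screen, limit read from the data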;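 further: 0% = VIM-2 with DMSO and 100% = buffer wells without enzyme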
* = called active by the depositor; i = inactive; ? = inconclusive; / = no result shown.

SMILES	PolyA inhibitor	NLRP3 yeast inh	VIM-2 inhibitor	NALP1 yeast inh	SUMO Mot1 rescue	IMP-1 inh-1	IMP-1 inh-2	VIM-2 FRET ctr	TEM-1 inh	VIM-2 confirm 2
CCCCN(CC)C(=O)c1cc2c(=O)n3cccc(C)c3nc2s1	-9	-22	12*	1	-16	-1	-2	-5	-4	19*
Cc1sc2ncnc(NCCc3ccc(S(N)(=O)=O)cc3)c2c1C	15	-7	19*	0	-5	-6	-3	-5	-7	16*
O=C(NCCCn1ccnc1)C(=O)NCC1OCCN1S(=O)(=O)c1ccc(Cl)cc1 (stereo unspecified)	6	1	-2	22	-17	1	/	/	/	/
CC1C(=O)Nc2ccc(S(=O)(=O)NCCc3ccc(Cl)cc3)cc2NC1=O (stereo unspecified)	-5	10	-2	-4	144	-2	/	/	/	/
Cc1ccc(NC(=O)C(C)S)cc1 (stereo unspecified)	9	/	9.6*	10	-9	-1	1	4	-6	30*
Cc1c(C)c2c(OCC(=O)NCc3ccncc3)cc3c(c2oc1=O)CCC(C)(C)O3	-1	18	31*	19	11	-2	-2	-5	-6	41*
Cc1ccc(O)c(CNc2ccc(S(=O)(=O)Nc3nccs3)cc2)c1	-6	5	-1	/	-21	-3	/	/	/	/
COc1ccc2nc(SCC(=O)N3CCN(c4ccc(F)cc4)CC3)c(C#N)cc2c1	-5	10	15*	-1	-8	-2	-4	13	-6	42*
O=C(CC(=O)Nc1cc(Cl)ccc1Cl)Nc1cc(Cl)ccc1Cl	5	22	-1	13	-7	2	/	/	/	/
Cc1cc(NC2CCCCC2)nc2ccccc12	2	16	-4	-7	110	-4	/	/	/	/
Cc1nc(CCNC(=O)c2cc(COc3ccc(F)cc3Cl)on2)sc1C	-4	17	0	/	3	-4	/	/	/	/
COc1cc(-c2noc(C)c2C#Cc2nccn2C)cc(OC)c1OC	-5	9	30*	16	-15	-2	-2	-15	-1	46*
CN(C)CCCN(C(=O)/C=C/c1cccs1)c1nc2c(F)cccc2s1	29	/	-2	7	/	-4	/	/	/	/
c1csc(Cc2nn3c(-c4n[nH]c5c4CCC5)nnc3s2)c1	-7	5	13*	-4	294	0	-2	5	-7	22*
Cc1cc(OCC(=O)NCc2ccncc2)c2c(C)c(C)c(=O)oc2c1	-6	4	44*	10	54	0	-3	0	-9	55*
CCN(CC)C(=O)c1cc2c(=O)n3cccc(C)c3nc2s1	-11	11	16*	8	2	-2	-4	-10	-3	20*
O=C(O)c1ccccc1S(=O)CCO (stereo unspecified)	-4	3	-4	19	-17	-3	/	/	/	/
Cc1ccc(S(=O)(=O)N(C)C)cc1NC(=O)CSc1nnc(C2CC2)n1C1CC1	/	-1	/	/	16	/	/	/	/	/
CCOC(=O)c1ccc(N2CN(CCc3ccccc3)CNC2=S)cc1	1	26	0	0	-26	0	/	/	/	/
CC1CCCN(CCCNC(=O)c2cc3c(Cl)nc4ccccc4c3s2)C1 (stereo unspecified)	-4	21	19*	6	i	-2	-3	1	-5	31*
COc1cc(Nc2cc(C)nc3ncnn23)cc(OC)c1	1	14	5	23	5	-3	/	/	/	/
CCN(CC)S(=O)(=O)c1ccc(C(=O)NCc2ccc3[nH]c4c(c3c2)CCCC4)cc1	7	15	14*	15	8	0	0	28*	-4	20*
Cc1cc(Br)ccc1SCC(=O)OCC(=O)Nc1ccc2[nH]c(=O)[nH]c2c1	/	10	/	/	-5	/	/	/	/	/
Cc1cc(NC(=O)C(C)SCC(=O)N(C)CC(=O)Nc2ccc(F)cc2)no1 (stereo unspecified)	-4	14	/	/	-1	/	/	/	/	/
CCc1n[nH]c(=S)n1/N=C/c1ccc(NC(C)=O)cc1	-6	8	23*	-2	-3	-3	-4	61*	-7	46*
SMILES	PolyA inhibitor	NLRP3 yeast inh	VIM-2 inhibitor	NALP1 yeast inh	SUMO Mot1 rescue	IMP-1 inh-1	IMP-1 inh-2	VIM-2 FRET ctr	TEM-1 inh	VIM-2 confirm 2
Cc1cccn2c(=O)nc(SCC(=O)N3CCN(c4ccccc4)CC3)nc12	-8	2	/	/	3	/	/	/	/	/
Cc1ncc([N+](=O)[O-])n1CC(=O)Nc1ccc(F)c(Cl)c1	-4	-2	-6	26	-2	-2	/	/	/	/
Cc1ccccc1C(=O)NC1CCN(C(=O)NC2CCCCC2)CC1	2	0	0	20	-19	-2	/	/	/	/
CN(C)S(=O)(=O)c1cccc(NC(=S)N/N=C/C(c2ccccc2)c2ccccc2)c1	-6	-25	21*	4	-11	-6	-3	35*	-8	23*
C=CCNc1nc(Nc2ccc([N+](=O)[O-])cc2)nc(OCC)n1	14	16	0	28	282	0	/	/	/	/
COc1ccc(Nc2nc(N3CCCC3)nc3ccccc23)c(OC)c1	1	4	31*	8	2	-1	-2	1	-6	43*
CC1CCCN(c2c3c(nc4ccccc24)CCCC3)C1 (stereo unspecified)	-2	15	13*	33	6	0	-3	2	-5	21*
O=C(N/N=C/c1ccco1)c1ccc(Br)o1	13	5	2	-4	21	0	/	/	/	/
COc1cnc(-c2ccccn2)nc1Oc1ccc(Cl)c2ccccc12	-58	34	39*	5	/	-4	-4	-30	-6	76*
O=C(COc1ccc2c3c(c(=O)oc2c1)CCC3)NCCCN1CCOCC1	-1	5	24*	33	10	0	-3	3	-6	31*
